Reference: ChEMBL document CHEMBL5653631, “A Potent and Selective ULK1 Inhibitor Suppresses Autophagy and Sensitizes Cancer Cells to Nutrient Stress” (iScience, 2018)
Blank lines part the entries; values can stand above or below the compound they belong to.

Columns and labels:
[1] = biological target: T1, Serine/threonine-protein kinase Nek2 (Homo sapiens) (UniProt P51955); test: Inhibition of human recombinant NEK2 at 500 nM in presence of ATP by radiometric assay relative to control
T1 sequence (whole entry): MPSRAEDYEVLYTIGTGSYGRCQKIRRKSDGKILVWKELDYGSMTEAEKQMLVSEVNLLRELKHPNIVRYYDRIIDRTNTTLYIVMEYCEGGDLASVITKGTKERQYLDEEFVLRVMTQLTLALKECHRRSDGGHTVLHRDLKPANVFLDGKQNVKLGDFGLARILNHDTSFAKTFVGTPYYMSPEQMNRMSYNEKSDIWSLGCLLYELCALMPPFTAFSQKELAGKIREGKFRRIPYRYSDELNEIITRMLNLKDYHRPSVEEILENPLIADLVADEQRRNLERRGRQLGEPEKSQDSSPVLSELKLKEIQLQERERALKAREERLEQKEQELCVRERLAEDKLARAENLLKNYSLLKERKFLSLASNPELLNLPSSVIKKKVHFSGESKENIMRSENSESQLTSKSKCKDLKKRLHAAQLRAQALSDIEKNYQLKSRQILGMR

[2] = biological target: T2, NUAK family SNF1-like kinase 1 (Homo sapiens) (UniProt O60285); test: Inhibition of human recombinant NuaK1 at 500 nM in presence of ATP by radiometric assay relative to control
T2 sequence (whole entry): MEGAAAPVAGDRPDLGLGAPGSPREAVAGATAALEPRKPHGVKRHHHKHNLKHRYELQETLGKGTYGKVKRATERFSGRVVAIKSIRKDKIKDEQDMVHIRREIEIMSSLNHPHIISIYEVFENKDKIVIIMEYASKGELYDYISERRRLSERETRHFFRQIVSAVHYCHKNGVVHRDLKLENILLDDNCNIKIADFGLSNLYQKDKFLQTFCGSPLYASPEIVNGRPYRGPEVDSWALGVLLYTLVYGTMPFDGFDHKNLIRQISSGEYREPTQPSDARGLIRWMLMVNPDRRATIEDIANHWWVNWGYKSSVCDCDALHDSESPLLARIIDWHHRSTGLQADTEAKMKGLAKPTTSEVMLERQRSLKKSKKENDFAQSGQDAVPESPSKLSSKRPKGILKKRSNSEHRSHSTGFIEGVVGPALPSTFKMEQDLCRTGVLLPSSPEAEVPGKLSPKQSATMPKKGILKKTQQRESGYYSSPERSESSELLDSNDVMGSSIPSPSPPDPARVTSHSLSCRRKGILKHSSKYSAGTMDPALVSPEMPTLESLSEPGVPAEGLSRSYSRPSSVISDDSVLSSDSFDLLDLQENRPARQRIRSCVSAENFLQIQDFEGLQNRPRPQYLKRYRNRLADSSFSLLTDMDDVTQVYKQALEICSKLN

[3] = biological target: Aurora kinase B (Homo sapiens) (UniProt Q96GD4); test: Inhibition of human recombinant AurB at 500 nM related to control ULK1
Chain of Aurora kinase B (Homo sapiens) (Q96GD4 whole entry): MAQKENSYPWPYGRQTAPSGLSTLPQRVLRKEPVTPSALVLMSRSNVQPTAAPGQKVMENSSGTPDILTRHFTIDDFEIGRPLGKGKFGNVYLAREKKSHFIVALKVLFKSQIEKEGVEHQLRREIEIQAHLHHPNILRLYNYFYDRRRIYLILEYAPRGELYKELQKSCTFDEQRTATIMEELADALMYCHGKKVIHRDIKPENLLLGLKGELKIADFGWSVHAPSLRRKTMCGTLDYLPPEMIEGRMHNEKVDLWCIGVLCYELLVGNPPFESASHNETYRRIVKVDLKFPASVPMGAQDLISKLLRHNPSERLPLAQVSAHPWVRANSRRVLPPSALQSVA

[4] = biological target: Serine/threonine-protein kinase 32C (Homo sapiens) (UniProt Q86UX6); test: Inhibition of human recombinant YANK3 at 500 nM related to control ULK1
Chain of Serine/threonine-protein kinase 32C (Homo sapiens) (Q86UX6 whole entry, the tested form may be a part): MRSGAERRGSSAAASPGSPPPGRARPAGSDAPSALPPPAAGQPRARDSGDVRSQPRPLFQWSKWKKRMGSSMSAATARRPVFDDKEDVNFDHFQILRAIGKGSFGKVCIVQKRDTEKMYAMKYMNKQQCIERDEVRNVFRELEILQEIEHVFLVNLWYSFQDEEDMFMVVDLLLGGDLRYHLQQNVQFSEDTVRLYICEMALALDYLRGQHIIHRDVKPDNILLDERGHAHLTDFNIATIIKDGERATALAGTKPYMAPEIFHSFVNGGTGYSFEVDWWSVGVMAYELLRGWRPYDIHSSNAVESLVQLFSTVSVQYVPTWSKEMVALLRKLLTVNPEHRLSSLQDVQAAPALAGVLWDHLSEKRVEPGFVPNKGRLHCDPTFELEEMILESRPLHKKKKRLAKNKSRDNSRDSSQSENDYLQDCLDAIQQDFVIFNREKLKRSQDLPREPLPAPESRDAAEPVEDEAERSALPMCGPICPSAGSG

[5] = biological target: Epithelial discoidin domain-containing receptor 1 (Homo sapiens) (UniProt Q08345); test: Inhibition of human recombinant DDR1 at 15 nM related to control ULK1
Chain of Epithelial discoidin domain-containing receptor 1 (Homo sapiens) (Q08345 whole entry, the tested form may be a part): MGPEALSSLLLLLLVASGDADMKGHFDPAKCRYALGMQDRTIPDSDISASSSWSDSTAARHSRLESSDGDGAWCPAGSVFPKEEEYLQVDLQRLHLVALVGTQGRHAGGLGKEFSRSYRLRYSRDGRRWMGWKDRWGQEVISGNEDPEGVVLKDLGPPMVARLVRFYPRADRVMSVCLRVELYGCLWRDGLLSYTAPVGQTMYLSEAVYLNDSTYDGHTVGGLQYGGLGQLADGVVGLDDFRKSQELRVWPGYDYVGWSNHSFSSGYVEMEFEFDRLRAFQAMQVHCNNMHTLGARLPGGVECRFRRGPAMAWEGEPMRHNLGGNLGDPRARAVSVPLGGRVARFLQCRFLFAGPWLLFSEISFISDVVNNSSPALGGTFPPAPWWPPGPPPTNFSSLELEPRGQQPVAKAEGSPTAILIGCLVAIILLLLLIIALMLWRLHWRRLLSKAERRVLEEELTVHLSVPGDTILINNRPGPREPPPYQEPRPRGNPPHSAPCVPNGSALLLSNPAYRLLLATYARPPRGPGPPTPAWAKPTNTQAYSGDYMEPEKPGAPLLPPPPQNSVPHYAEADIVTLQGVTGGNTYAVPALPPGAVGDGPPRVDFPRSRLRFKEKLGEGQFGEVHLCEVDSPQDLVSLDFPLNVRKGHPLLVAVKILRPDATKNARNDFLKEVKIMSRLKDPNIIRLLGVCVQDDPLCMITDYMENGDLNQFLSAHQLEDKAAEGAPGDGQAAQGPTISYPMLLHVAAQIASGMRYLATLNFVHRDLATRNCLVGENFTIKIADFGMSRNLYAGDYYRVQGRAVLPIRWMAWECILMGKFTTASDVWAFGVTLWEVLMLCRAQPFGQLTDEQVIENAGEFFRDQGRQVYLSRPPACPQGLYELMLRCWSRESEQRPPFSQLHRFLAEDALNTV

[6] = biological target: LIM domain kinase 1 (Homo sapiens) (UniProt P53667); test: Inhibition of human recombinant LIMK1 at 15 nM related to control ULK1
Chain of LIM domain kinase 1 (Homo sapiens) (P53667 whole entry, looked up, the tested form may be a part): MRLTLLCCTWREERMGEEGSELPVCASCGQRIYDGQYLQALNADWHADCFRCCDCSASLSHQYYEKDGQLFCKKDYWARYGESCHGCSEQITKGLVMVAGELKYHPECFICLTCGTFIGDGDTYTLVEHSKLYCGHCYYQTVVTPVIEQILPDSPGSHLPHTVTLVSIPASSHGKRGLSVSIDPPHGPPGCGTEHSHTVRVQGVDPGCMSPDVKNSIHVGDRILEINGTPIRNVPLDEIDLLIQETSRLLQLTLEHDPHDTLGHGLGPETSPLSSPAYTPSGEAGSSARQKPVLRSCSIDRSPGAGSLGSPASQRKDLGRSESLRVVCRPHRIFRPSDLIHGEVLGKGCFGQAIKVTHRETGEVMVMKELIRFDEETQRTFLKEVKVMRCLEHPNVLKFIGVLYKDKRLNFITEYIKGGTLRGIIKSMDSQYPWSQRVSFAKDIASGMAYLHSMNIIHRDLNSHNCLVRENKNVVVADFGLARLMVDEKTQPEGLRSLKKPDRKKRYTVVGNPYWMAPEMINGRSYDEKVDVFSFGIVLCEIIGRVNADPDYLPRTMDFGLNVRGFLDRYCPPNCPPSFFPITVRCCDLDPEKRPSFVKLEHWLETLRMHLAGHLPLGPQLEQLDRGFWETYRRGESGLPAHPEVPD

[7] = biological target: T3, Aurora kinase A (Homo sapiens) (UniProt O14965); test: Inhibition of human recombinant AurA at 40 nM in presence of ATP by radiometric assay relative to control
T3 sequence (whole entry): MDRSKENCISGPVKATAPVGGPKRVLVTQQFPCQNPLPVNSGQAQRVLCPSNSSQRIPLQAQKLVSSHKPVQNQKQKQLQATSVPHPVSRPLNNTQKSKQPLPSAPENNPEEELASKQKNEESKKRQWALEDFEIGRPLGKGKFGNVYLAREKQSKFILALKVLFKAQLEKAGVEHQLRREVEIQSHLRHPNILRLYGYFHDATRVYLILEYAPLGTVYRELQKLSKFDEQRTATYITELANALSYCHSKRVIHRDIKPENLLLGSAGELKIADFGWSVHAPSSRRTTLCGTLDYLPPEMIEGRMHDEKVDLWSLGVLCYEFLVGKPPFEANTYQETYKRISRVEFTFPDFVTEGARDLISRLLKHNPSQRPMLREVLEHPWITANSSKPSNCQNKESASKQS
Procedure, shortened: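 Panel of 327 recombinant human kinases, each assayed in vitro by radiometric activity assay in duplicate at a single inhibitor concentration per compound, chosen with reference to its ULK1 inhibition. Activity remaining was expressed as percent of vehicle control, and percent inhibition was calculated as 100 minus percent activity remaining.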

[8] = biological target: Tyrosine-protein kinase Yes (Homo sapiens) (UniProt P07947); test: Inhibition of human recombinant YES at 40 nM in presence of ATP by radiometric assay relative to control
Chain of Tyrosine-protein kinase Yes (Homo sapiens) (P07947 2-543 limits assumed): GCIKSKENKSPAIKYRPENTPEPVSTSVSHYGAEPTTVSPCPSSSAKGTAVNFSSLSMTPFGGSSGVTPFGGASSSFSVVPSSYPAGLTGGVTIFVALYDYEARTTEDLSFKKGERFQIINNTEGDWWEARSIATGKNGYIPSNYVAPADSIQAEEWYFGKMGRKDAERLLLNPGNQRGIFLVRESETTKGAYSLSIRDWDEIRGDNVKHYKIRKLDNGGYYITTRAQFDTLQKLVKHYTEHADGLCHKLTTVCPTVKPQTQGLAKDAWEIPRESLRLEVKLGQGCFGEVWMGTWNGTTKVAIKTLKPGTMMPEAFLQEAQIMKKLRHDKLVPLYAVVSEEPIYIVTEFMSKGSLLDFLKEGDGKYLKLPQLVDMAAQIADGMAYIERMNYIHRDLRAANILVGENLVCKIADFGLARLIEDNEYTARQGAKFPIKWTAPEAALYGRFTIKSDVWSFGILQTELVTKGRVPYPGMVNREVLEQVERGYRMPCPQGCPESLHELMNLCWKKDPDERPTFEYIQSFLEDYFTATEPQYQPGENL

inhibition [1]: 0% | inhibition [2]: 71% | fold change (FC) [3]: 1.24 | fold change (FC) [4]: 0
Compound: CNC(=O)c1ccccc1Oc1nc(Nc2cc(OC)c(OC)c(OC)c2)ncc1Br

fold change (FC) [5]: 0.89 | fold change (FC) [6]: 0.64
Compound: CC(C)[C@H](NC(=O)c1cc(-c2cnn3cc(-c4ccc(OCCN5CCCCC5)cc4)cnc23)cs1)C(F)(F)F

inhibition [7]: 22% | inhibition [8]: 23%
Compound: O=C(N[C@@H](C1CC1)C(F)(F)F)c1cc(-c2cnn3cc(-c4ccc(F)cc4)cnc23)cs1
